Assay results of several laboratories.
Compare with care: the assays were run in different laboratories.
Target: Histamine H2 receptor (HRH2, Homo sapiens, UniProt P25021)
Tested at: 10 µM

SMILES	test	endpoint	result
CC(C)Cn1cnc2c(N)nc3ccccc3c21	ligand displacement, radioligand	inhibition	63%
CC(C)N1CCC[C@H]1CNC(=O)c1cn(C2CCCC2)c(=O)c2c1c1ccccc1n2C	ligand displacement, radioligand	inhibition	25%
COCc1c(-c2cc3cc(C)cc(OC)c3s2)c2c(N)ncnn2c1CN1CCNC(=O)C1	ligand displacement, radioligand	inhibition	-8%
Cn1cncc1[C@@](O)(COc1ccc(C#N)cc1-c1ccc(OC(F)(F)F)cc1)c1ccc(C#N)cc1	ligand displacement	inhibition	5.38%
C[C@H](C(=O)N[C@H]1COc2ccccc2[C@@H]1S(C)(=O)=O)c1ccc(F)cc1	cell-free assay	inhibition	-11%
CCCCCCCCCCCC(=O)OC[C@@H](COP(=O)(O)OCCNC(=O)c1ccc(Cn2c(=O)[nH]c3c(N)nc(OCCOC)nc32)cc1)OC(=O)CCCCCCCCCCC	ligand displacement, radioligand	inhibition	40%
N#CC1(c2ccccn2)CCN(Cc2cc(C(=O)O)c(=O)n3ccccc23)CC1	cell-free assay	inhibition	11.7%
Nc1ncc(-c2nc(N3CCOCC3)nc(N3CCOCC3)n2)c(C(F)F)n1	cell-free assay, radioligand	remaining signal	106%
CCN(CC)CCCC[C@H](NC(=O)[C@H](CC(C)C)NC(=O)[C@H](C)NC(=O)[C@H](Cc1ccccc1)NC(=O)c1ccc(C(C)(C)C)cc1)C(=O)N[C@@H](CO)C(=O)OC	ligand displacement, radioligand	inhibition	1%
COc1ccc(S(=O)(=O)N2CCCCC2)cc1C	ligand displacement, radioligand	inhibition	< 30%
Clc1ccc2c(C3CCN(CCc4c[nH]c5ccccc45)CC3)c[nH]c2c1	ligand displacement, radioligand	inhibition	53%
c1ccc(C(NCCNC(c2ccccc2)c2ccccc2)c2ccccc2)cc1	cell-free assay	inhibition	99%
